Data set [1] is described as follows: folding enthalpy; higher = less favourable; fluorescence melt of hairpins on a sequencing array, two-state fit. As to conditions: sodium 0.088 M. The procedure, abridged:
(§1)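 Folding enthalpy and melting temperature were estimated with bootstrapped two-state fits and combined across four replicates by inverse-variance weighting, with fitted temperatures raised by 9.35 °C to match UV melts. The data were Cy3 fluorescence of library hairpins, with annealed Cy3 and quencher oligos, on a sequenced MiSeq flow cell in 50 mM Na-HEPES pH 8.0, 25 mM NaCl, imaged in 2.5 °C steps up to 60 °C and normalised to pre-quench Cy3 and control constructs.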

The nature of data set [2]: melting temperature; fluorescence melt of hairpins on a sequencing array, two-state fit, raised by 9.35 °C to match UV melts. The following applies: sodium 0.088 M. The procedure, abridged:
as §1

GGCGTTTCGAAAGAAGCC (((..(((....)))))): the folding enthalpy in data set [1] is -23.8 kcal/mol. The Tm in data set [2] stood at 42.5 °C.

Turning to GATCGGTGCCCGATC ((((((...)))))), in data set [1], the folding enthalpy was -40.8 kcal/mol. Further, the Tm in data set [2] came to 58 °C.

For GACGCGGGAAACCGCATC ((.((((....)))).)), in data set [1], the folding enthalpy was -13.4 kcal/mol. In addition, the Tm in data set [2] was 40.1 °C.

On to GTGGCCGAAAGGCAACAC ((((((....)))..))), for which the folding enthalpy in data set [1] is -13.3 kcal/mol. In addition, the Tm in data set [2] was found to be 55.5 °C.

GATCTTATAAAGATC ((((((...)))))): the folding enthalpy in data set [1] was -29.4 kcal/mol. The Tm in data set [2] was found to be 44 °C.

On to GATCGGTCACCCGATC ((((((....)))))), for which the folding enthalpy in data set [1] was -31.4 kcal/mol. Besides, the Tm in data set [2] amounted to 56.4 °C.

For the sequence GTAGACGAAAGTCAATAC ((((((....)))..))), in data set [1], the folding enthalpy is -13.5 kcal/mol. The Tm in data set [2] came to 27.6 °C.

For GATCTGGCACCAGATC ((((((....)))))), in data set [1], the folding enthalpy is -41.3 kcal/mol. The Tm in data set [2] amounted to 55.1 °C.

Turning to GTGTGAGGAAACTCACAC (((((((....))))))), in data set [1], the folding enthalpy is -49.1 kcal/mol. In addition, the Tm in data set [2] worked out at 63.4 °C.

With GCCTACGAAAGTATGGGC ((((((....)))..))), the folding enthalpy in data set [1] is -34.8 kcal/mol. For the same sequence, the Tm in data set [2] is 46.5 °C.

On to GGTGTCCCGAAAGGGACC (((..(((....)))))), for which the folding enthalpy in data set [1] was -9.51 kcal/mol. The Tm in data set [2] came out at 49.5 °C.

For the sequence GATCCAAATTGGATC ((((((...)))))), the folding enthalpy in data set [1] was -31.8 kcal/mol. In addition, the Tm in data set [2] is 48.3 °C.

Turning to GTCCAGACGAAAGTCGAC (((..(((....)))))), the folding enthalpy in data set [1] is -11.1 kcal/mol. Further, the Tm in data set [2] was found to be 36.9 °C.

As to GATCCCCCTGGGATC ((((((...)))))), the folding enthalpy in data set [1] was -38.4 kcal/mol. The Tm in data set [2] stood at 62.1 °C.

In the case of GTATCCGAAAGGAGGTAC ((((((....)))..))), in data set [1], the folding enthalpy is -10.3 kcal/mol. The Tm in data set [2] was 28.5 °C.

Take GATCGTGGTCACGATC ((((((....)))))): the folding enthalpy in data set [1] was -41.9 kcal/mol. The Tm in data set [2] was found to be 57.7 °C.

As to GGCTTCGCGAAAGCGGCC (((..(((....)))))), in data set [1], the folding enthalpy is -16.4 kcal/mol. In addition, the Tm in data set [2] came out at 48.8 °C.

With GTTATGGGAAACCATAAC (((((((....))))))), the folding enthalpy in data set [1] was -43.7 kcal/mol. Moreover, the Tm in data set [2] stood at 54 °C.

For GTCTTTGCGAAAGCAGAC (((..(((....)))))), the folding enthalpy in data set [1] was -16.3 kcal/mol. For the same sequence, in data set [2], the Tm worked out at 34.6 °C.

With GATCCCCGCCGGGATC ((((((....)))))), the folding enthalpy in data set [1] was -40.3 kcal/mol. Also, the Tm in data set [2] was found to be 57.7 °C.

Take CGAGGCGGAAACGCATCG (((.(((....))).))): the folding enthalpy in data set [1] is -37 kcal/mol. For the same sequence, the Tm in data set [2] came to 64.2 °C.

Regarding TCAATGAAAATTGA (((((....))))), in data set [1], the folding enthalpy is -9.78 kcal/mol. The Tm in data set [2] stood at 25 °C.

For GTACGGCGAAAGCCTAC (((.(((....)))))), the folding enthalpy in data set [1] was -14.9 kcal/mol. The Tm in data set [2] amounted to 44.4 °C.

Turning to GGTTGCCCGAAAGGGACC (((..(((....)))))), in data set [1], the folding enthalpy is -11.5 kcal/mol. Besides, in data set [2], the Tm worked out at 37.9 °C.

Take GAACCCGAAAGGGGATTC ((((((....)))..))): in data set [1], the folding enthalpy was -16.6 kcal/mol. Also, the Tm in data set [2] came out at 42.9 °C.

Consider CGACAGAAATGTCG (((((....))))), for which the folding enthalpy in data set [1] was -26.1 kcal/mol. The Tm in data set [2] was 52.9 °C.

In the case of GCTTGTGGAAACACAAGC (((((((....))))))), in data set [1], the folding enthalpy was -39.9 kcal/mol. Further, the Tm in data set [2] came to 63.9 °C.

As to GGAGTCGAAAGACGTCC ((((((....))).))), the folding enthalpy in data set [1] is -14.7 kcal/mol. In addition, the Tm in data set [2] was 46 °C.

GCTATGGGAAACCATAGC (((((((....))))))): the folding enthalpy in data set [1] was -40.7 kcal/mol. Moreover, the Tm in data set [2] amounted to 61.4 °C.

For the sequence GATCATTTCATGATC ((((((...)))))), the folding enthalpy in data set [1] is -40.6 kcal/mol. Also, the Tm in data set [2] came to 51.8 °C.

As for GATCAAGTCTTGATC ((((((...)))))), in data set [1], the folding enthalpy is -30.4 kcal/mol. In data set [2], the Tm turned out to be 46.2 °C.

With GCGTACGCGAAAGCGCGC (((..(((....)))))), in data set [1], the folding enthalpy is -16.8 kcal/mol. In data set [2], the Tm worked out at 58.5 °C.

In the case of GATCGGAATCCGATC ((((((...)))))), the folding enthalpy in data set [1] was -34.8 kcal/mol. The Tm in data set [2] is 53.5 °C.

For GTCTACGGAAACGTGGAC (((.(((....))).))), the folding enthalpy in data set [1] is -39.8 kcal/mol. Moreover, the Tm in data set [2] is 53.1 °C.

As to GGCACGGGAAACCGTACC ((.((((....)))).)), the folding enthalpy in data set [1] is -34.4 kcal/mol. In addition, the Tm in data set [2] is 48.4 °C.

With GTCATTCCGAAAGGAGAC (((..(((....)))))), the folding enthalpy in data set [1] is -10.2 kcal/mol. The Tm in data set [2] is 29.2 °C.

On to GCCACCGGAAACAGTGGC (((((.(....).))))), for which the folding enthalpy in data set [1] was -30.7 kcal/mol. For the same sequence, the Tm in data set [2] was 52.6 °C.

For the origin of these results see the array DNA melting data of Ke et al. (doi:10.1101/2024.01.08.574731).
